In the library only some 2.9% were active in any assay of this set; here they are far more common.
M1 PAM parental: nonselective calcium activators in parental CHO-K1 cells, primary screen, counter-screen for M1 PAM project, cell-based, Fluo-8 calcium fluorescence, full deck, 1536-well. ATP EC20; 0% at ATP EC20, 100% at ATP max. activation, % at 3 µM. actives 0.02% (n = 360,000). AID 602247, 2012;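 active means activation above the run cutoff, the mean activation of all test compounds plus 3 SD, cut at about 40% in these data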;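 further: peak over basal fluorescence ratio in a 140 s read after ATP addition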
OX1R antag-1: OX1R (HCRTR1) antagonists, primary screen, fluorescence, CHO/OX1R cells, Fluo-8 calcium, orexin A; Orexin/Hypocretin receptor type 1 (Homo sapiens), O43613; Fluo-8 calcium fluorescence; inhibition, % at 5 µM; actives 0.43% (n = 330,000);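 active means inhibition above its plate's threshold, mean inhibition of all tested compounds on the plate plus 3 SD, cut at about 37% in these data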;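 further: 0% = orexin A challenge wells and 100% = SB-334867-A antagonist wells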
Target sequence (O43613 whole entry, looked up): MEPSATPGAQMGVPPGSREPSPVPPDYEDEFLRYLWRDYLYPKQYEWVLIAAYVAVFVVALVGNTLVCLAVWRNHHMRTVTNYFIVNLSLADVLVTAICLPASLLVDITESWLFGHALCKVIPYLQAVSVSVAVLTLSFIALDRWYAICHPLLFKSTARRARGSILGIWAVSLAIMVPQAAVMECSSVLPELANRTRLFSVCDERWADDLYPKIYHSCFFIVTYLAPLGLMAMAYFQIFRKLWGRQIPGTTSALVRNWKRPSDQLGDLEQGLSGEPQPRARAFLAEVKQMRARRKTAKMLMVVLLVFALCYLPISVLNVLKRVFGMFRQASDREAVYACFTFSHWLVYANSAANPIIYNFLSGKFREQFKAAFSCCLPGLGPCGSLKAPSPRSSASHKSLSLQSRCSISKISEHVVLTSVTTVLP
CHO parental Ca: ATP-evoked calcium signal inhibitors, parental CHO, primary screen, counter-screen for OX1R antagonist project, cell-based, fluorescence, Fluo-8 calcium dye; parental CHO-K1, ATP-induced calcium, Fluo-8 fluorescence; inhibition, % at 5.6 µM; actives 0.63% (n = 330,000); AID 463079, 2010;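 active means inhibition above that plate's mean sample inhibition plus 3 SD, cut at about 26% in these data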;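 further: 0% = ATP-challenged DMSO wells and 100% = DMSO wells without ATP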
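Assay system: untransfected parental CHO cell line. Also added: ATP agonist challenge. Dosing: one dose, 5.6 µM nominal. Measured by: Fluo-8 fluorescence. Read-out: % inhibition. Benchmarks: ATP wells versus no-ATP DMSO wells. Repeats: no replicates.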
CHO-K1 Ca ag: counter-screen for M1 agonists: effect in parental CHO-K1 cells; Fluo-8 calcium fluorescence; scaled to maximal ATP response, vehicle zero; activation, % at 3 µM; actives 0.48% (n = 360,000); in the data active means activation above about 15%;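 further: untransfected CHO-K1 host cells lacking M1 receptor as counterscreen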
OX1R antag-2: antagonists of human orexin 1 receptor (OX1R); OX1R-expressing cells, FRET antagonist read-out; Orexin/Hypocretin receptor type 1 (Homo sapiens), O43613; inhibition, % at 6.6 µM; AID 485270, 2010; actives 1.8% (n = 330,000); in the data active means inhibition mostly above about 38%, no sharp cut-off; inactive means mostly below about 40%;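 further: 0% = agonist challenge alone and 100% = reference antagonist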
CHO-K1 Ca antag: M1 antagonist counterscreen hit in parental CHO-K1 cells | ATP-induced calcium, Fluo-8 fluorescence | inhibition, % at 3 µM | actives 0.6% (n = 360,000) | AID 602250;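 active means inhibition above a per-plate cutoff, the plate's mean sample inhibition plus 3 SD, cut at about 24% in these data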;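 further: 0% = DMSO plus EC80 ATP and 100% = DMSO alone without ATP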
Numbers without * were called inactive; x = no result shown.

SMILES | M1 PAM parental | OX1R antag-1 | CHO parental Ca | CHO-K1 Ca ag | OX1R antag-2 | CHO-K1 Ca antag
COc1cccc(N(C(=O)c2sc(C)nc2C)C(C(=O)NCC2CCCO2)c2ccccc2)c1 (stereo not drawn) | -4.9 | -31.1 | -12.4 | 5.3 | 11.9 | 27.4*
CCCC(C(=O)NCCC(C)C)N(Cc1ccccc1Cl)C(=O)c1snc(C(N)=O)c1N (stereo not drawn) | -8.1 | -41.4 | -8.7 | 0.3 | 33.6 | 0.0
O=C1N=NC2=C1c1c3ccccc3c(O)n1CC2 | 12.4 | -7.8 | 8.3 | 0.4 | 55.8* | -19.9
Cc1noc(/C=C/c2ccccn2)c1[N+](=O)[O-] | 17.9 | -30.2 | -2.9 | 4.5 | 62.5* | 4.5
Clc1ccc2c(NCc3ccccc3)ccnc2c1 | -0.6 | -7.9 | -6.2 | 16.7* | 18.1 | 4.8
CCOC(=O)N1CCC(NC(=O)C2CCCN(S(=O)(=O)c3cccnc3)C2)CC1 (stereo not drawn) | -7.4 | -11.7 | 3.1 | 0.2 | 5.8 | 42.5*
Cc1cccc(NC(=O)COC(=O)CC2CCCC2)c1C | -24.6 | x | x | 0.0 | x | 2.7
O=C(CCC(=O)N1CCN(S(=O)(=O)c2ccc([N+](=O)[O-])cc2)CC1)N1CCOCC1 | 13.3 | 9.8 | -2.6 | 0.8 | 48.4* | -18.5
Cn1c(N)c(C(=O)c2ccc(Cl)cc2)c(=O)n(C)c1=O | 16.2 | -3.0 | -6.8 | 0.9 | 4.4 | -12.2
O=C(Cc1coc2ccc3ccccc3c12)NC1CCCc2ccccc21 (stereo not drawn) | 17.8 | -2.0 | -35.5 | 0.8 | 66.1* | -8.1
CN(c1ccc(F)cc1)S(=O)(=O)c1ccc(Cl)c(C(=O)Nc2ccncc2)c1 | -23.7 | 1.2 | 22.6 | 9.5 | 48.6 | 33.8*
CCCOc1ccc(C(=O)NNC(=S)NC(=O)c2cccs2)cc1 | -29.1 | 70.0* | 63.5* | 87.4* | -6.8 | 44.1*
COc1ccc(C2/C=C\CN(S(=O)(=O)c3ccc(C)cc3)CC(=O)N2Cc2ccc(F)cc2)cc1 (stereo not drawn) | 3.9 | -23.1 | -21.8 | 0.0 | 19.8 | -9.1
O=C(O)CC(CC(=O)Nc1ccc(-n2ccc(C(F)(F)F)n2)cc1)c1ccccc1 (stereo not drawn) | -11.4 | -17.4 | 0.0 | 0.0 | 11.6 | -3.3
CCOc1ccc([C@@H]2CC=C(C(=O)O)[C@H](c3ccc(Cl)cc3)N2S(=O)(=O)c2ccc(C)cc2)cc1 | -5.6 | -4.7 | -2.4 | -0.7 | 35.0 | -0.4
COc1ccc(NS(=O)(=O)c2cccc(C(=O)NCC(c3ccc(F)cc3)N3CCOCC3)c2)cc1 (stereo not drawn) | 6.6 | 0.2 | -17.6 | 3.6 | 54.6* | -6.1
COc1cccc2cc(C(=O)CS(=O)(=O)c3ccc(Cl)cc3)c(=O)oc12 | 13.1 | -18.5 | -15.9 | 1.4 | 42.7* | -9.5
CCOC(=O)[C@]12CCCC=C1N(Cc1ccc(Cl)cc1Cl)C(=O)[C@H](CC(=O)NCCc1ccccc1OC)C2 | 3.0 | x | x | 0.8 | x | 5.0
COc1cccc2cc(C(=O)NCc3ccccc3Cl)c(=O)oc12 | 11.5 | -7.5 | -1.7 | 15.4* | 6.2 | 5.5
CN(Cc1ccccc1)C(=O)COC(=O)c1cc2ccccc2oc1=O | 13.6 | -16.5 | -19.5 | 0.6 | 28.0* | -8.2
O=C(NC1CCN(Cc2ccccc2)CC1)C1CCCN(S(=O)(=O)c2cccc3nonc23)C1 (stereo not drawn) | 20.8 | -19.2 | -18.7 | 1.3 | 70.1* | -7.8
CCCCOC(=O)CSCC(=O)N1N=C(c2cccs2)CC1c1ccc(F)cc1 (stereo not drawn) | 20.3 | -12.9 | 29.0* | 2.0 | 3.0 | -9.1
CCOC(=O)c1c(C)[nH]c(C)c1S(=O)(=O)N(C)CC(=O)Nc1cccc(C)n1 | 8.8 | -14.5 | -19.5 | -0.1 | 9.8 | 13.8
CC(=O)N1c2ccc(S(=O)(=O)N3CCC(C(=O)Nc4ncccc4C)CC3)cc2CC1C (stereo not drawn) | 21.5 | -24.3 | -18.1 | 0.2 | 22.2 | -13.1
CCC(=O)c1ccc(OCC(=O)Nc2cccc(S(=O)(=O)N3CCCCCC3)c2)cc1 | -15.2 | x | x | 18.4* | x | 35.5*
SMILES | M1 PAM parental | OX1R antag-1 | CHO parental Ca | CHO-K1 Ca ag | OX1R antag-2 | CHO-K1 Ca antag
O=C(NNC(=O)c1cccc([N+](=O)[O-])c1)c1ccncc1 | 2.6 | -5.1 | -6.0 | -0.1 | 45.5* | -3.0
Cc1c(C(=O)Nc2ccccn2)sc2nc3n(c(=O)c12)CCC3 | -0.4 | -13.8 | -2.6 | 1.9 | 11.4 | -0.1
C=CCNC(=S)Nc1ccc(Br)cc1F | 15.7 | -11.1 | 1.6 | 1.7 | 12.8 | -7.3
O=[N+]([O-])c1ccc2c(c1)S(=O)c1ccccc1-2 (stereo not drawn) | -12.9 | -5.6 | -28.1 | 0.1 | 75.0* | 6.8
C/C(Cn1nnc([N+](=O)[O-])n1)=N\NC(=O)c1ccccc1Cl | 20.5 | 7.7 | -9.3 | 1.7 | 42.4* | -31.2
CNc1ccc(S(=O)(=O)NCC(=O)OC(C)C(=O)N(C)Cc2ccccc2)cc1[N+](=O)[O-] (stereo not drawn) | 4.6 | -18.0 | -9.3 | 1.5 | 19.9 | -12.0
CSc1ccc(S(=O)(=O)NCC(=O)OC(C)C(=O)NCc2ccccc2)cc1[N+](=O)[O-] (stereo not drawn) | 6.7 | -20.2 | 9.2 | 2.0 | 66.9* | -3.7
CCN(CC)S(=O)(=O)c1cccc(NC(=O)COC(=O)c2ccc(Br)o2)c1 | 0.0 | -7.1 | 3.5 | 25.3* | 23.1 | 6.2
Cc1cc(C)cc(OCCCCn2cncn2)c1 | 12.3 | -3.0 | 7.0 | 0.5 | 11.4 | -3.3
COc1ccccc1C(=O)CSc1nccn1C | 7.9 | -10.4 | -6.1 | 0.4 | 21.1 | -14.9
CCCCNc1c(-c2ccc(SC(C)CC)c(OC)c2)nc2ccc(C)cn12 (stereo not drawn) | 0.3 | 41.8 | 44.4* | 2.2 | 67.8* | 8.8
C=CCNC(=O)c1ccc([N+](=O)[O-])c(Cl)c1 | 12.4 | -8.6 | -1.7 | 1.3 | 9.2 | -4.5
COc1ccc(NC(=O)CSc2ncccc2C(=O)OC(C)C)cc1OC | -9.5 | 6.1 | 17.9 | 8.6 | 22.0 | 26.9*
Cc1ccc(S(=O)(=O)CC2CSc3nc4ccccc4n32)cc1 (stereo not drawn) | -11.1 | 21.8 | 0.2 | 10.6 | 37.0 | 27.9*
O=S(=O)(c1cccs1)N1CCN(CCOc2ccc(Cl)cc2)CC1 | 7.0 | 2.1 | -4.1 | 12.1 | 11.3 | -15.4
CCNCC(=O)N1c2ccccc2CCc2ccc(NC(=O)OC(C)C)cc21 | 20.3 | -31.7 | -12.3 | 1.5 | 1.7 | -11.8
Cc1nn(CCCC(=O)Nc2c(F)cc(F)cc2Br)c(C)c1[N+](=O)[O-] | -1.1 | -20.9 | -1.5 | 1.2 | 6.2 | -14.9
N#CC(C#N)=C1C=C2C=C(N3CCCCC3)CCC2CC1 (stereo not drawn) | x | 106.1* | 101.5* | x | 42.4 | x
COc1ccccc1NS(=O)(=O)c1ccc2[nH]c(=S)oc2c1 | 8.7 | 21.3 | -13.8 | 0.5 | 25.6 | -14.1

High-throughput results deposited in PubChem BioAssay by The Scripps Research Institute Molecular Screening Center.
